Data as given in article PMC5003678 (European journal of medicinal chemistry, 2016).

Key:
[1] = system: HL-60 (human promyelocytic leukemia cells); settings: read-out: Cytotoxic activity IC50 (95% CI) HL-60; 72 h exposure; ref [41]; cited from earlier work
[2] = system: SF295 (human glioblastoma cells); settings: read-out: Cytotoxic activity IC50 (95% CI) SF295; 72 h exposure; ref [41]; cited from earlier work
[3] = system: A549 cells (human non-small cell lung adenocarcinoma); test: DNA survival assay, NQO1-dependency with or without dicoumarol; assay type: cell-based; settings: two hours exposure
PC3 cells = test: Annexin V/PI detection of phosphatidylserine externalization; assay type: cell-based, human; settings: 5 μM, 6 h; for phosphatidylserine externalization, pre-treated with NAC: 5 mM NAC pre-exposure (24 h); for phosphatidylserine externalization, co-treated with dicoumarol: dicoumarol 50 μM
Method in brief: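 PC3 cells were grown in RPMI 1640 with 10% FBS, 2 mM L-glutamine and penicillin/streptomycin at 37 °C and 5% CO2. They were exposed to 5 μM test compound for 6 h, either after a 24 h pre-exposure to 5 mM N-acetylcysteine or with 50 μM dicoumarol co-treatment. Cells were stained with FITC-Annexin V plus PI and read by flow cytometry, with early apoptosis as FITC only and late as FITC+PI. 10,000 events were counted per experiment, debris excluded, n = 3.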

[4] = system: six cancer cell lines (HL-60, HCT-116, PC3, SF295, MDA-MB-435, OVCAR-8); test: MTT cytotoxicity assay, cancer cell lines overall; assay type: cell-based, human; settings: classified by IC50
intracellular ROS = test: Generation of intracellular ROS; assay type: cell-based

Row | SMILES | NQO1 Specific [3] | phosphatidylserine externalization (PC3 cells) | phosphatidylserine externalization, pre-treated with NAC (PC3 cells) | phosphatidylserine externalization, co-treated with dicoumarol (PC3 cells) | activity classification against cancer cell lines [4] | further results
1 | CC1(C)OC2=C(C(=O)C(=O)c3ccccc32)C(N=[N+]=[N-])[C@@H]1Br (stereo partly drawn) [Compound 9] |  |  |  |  |  | IC50 [1]: 1430 nM; IC50 [2]: 1930 nM
2 | CC1(C)OC2=C(C(=O)C(=O)c3ccccc32)C1n1cc(C[Se]c2ccccc2)nn1 (stereo not drawn) [Compound 22, 2,2-dimethyl-3-(4-((phenylselanyl)methyl)-1H-1,2,3-triazol-1-yl)-2,3-dihydronaphtho[1,2-b]furan-4,5-dione] | NQO1-dependent | significant increase | not observed | not observed |  | 
3 | C#Cc1cccc(NC2CC(C)(C)OC3=C2C(=O)c2ccccc2C3=O)c1 (stereo not drawn) [Compound 4, 4-((3-ethynylphenyl)amino)-2,2-dimethyl-3,4-dihydro-2H-benzo[g]chromene-5,10-dione] |  |  |  |  | non-active | 
4 | O=C1C(=O)c2ccccc2C2=C1CC(Cn1cc(C[Se]c3ccccc3)nn1)O2 (stereo not drawn) [Compound 26, 2-((4-((phenylselanyl)methyl)-1H-1,2,3-triazol-1-yl)methyl)-2,3-dihydronaphtho[1,2-b]furan-4,5-dione] |  |  |  |  | highly active (highly active (IC50 < 2 μM)) | 
5 | CC1(C)OC2=C(C(=O)C(=O)c3ccccc32)C1Nc1cccc(-c2cn(C[Se]c3ccccc3)nn2)c1 (stereo not drawn) [Compound 21, 2,2-dimethyl-3-((3-(1-((phenylselanyl)methyl)-1H-1,2,3-triazol-4-yl)phenyl)amino)-2,3-dihydronaphtho[1,2-b]furan-4,5-dione] | NQO1-dependent | significant increase | not observed | not observed | highly active (highly active (IC50 < 2 μM)) | generation of intracellular ROS, pre-exposed with NAC (intracellular ROS; cultures pre-exposed with NAC): not able to generate ROS; generation of intracellular ROS (intracellular ROS; short exposure (1 h)): led to the generation of intracellular ROS
